The target in test [1] is T1, Tyrosine-protein phosphatase non-receptor type 1 (Homo sapiens, UniProt P18031).
T1 sequence (P18031 whole entry): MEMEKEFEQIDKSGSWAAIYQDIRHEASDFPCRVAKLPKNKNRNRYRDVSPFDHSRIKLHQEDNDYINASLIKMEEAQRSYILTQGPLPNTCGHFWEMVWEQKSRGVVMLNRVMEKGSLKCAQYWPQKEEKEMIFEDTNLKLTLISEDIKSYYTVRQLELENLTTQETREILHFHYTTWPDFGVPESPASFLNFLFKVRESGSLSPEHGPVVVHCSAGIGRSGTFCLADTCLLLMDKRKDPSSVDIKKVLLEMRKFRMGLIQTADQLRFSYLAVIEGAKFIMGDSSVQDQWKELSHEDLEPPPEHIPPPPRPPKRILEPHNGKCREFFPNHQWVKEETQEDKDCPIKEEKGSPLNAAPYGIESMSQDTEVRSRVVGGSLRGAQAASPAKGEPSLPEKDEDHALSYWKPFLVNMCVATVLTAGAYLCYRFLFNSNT
The experiment in a line: Inhibition of GST-tagged human PTP1B. The method in brief:
(§1)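 p-Nitrophenylphosphate hydrolysis at 37 °C in pH 7.0 buffer with 0.075 M β,β-dimethylglutarate, 1 mM EDTA and 5 mM DTT. The enzyme was added to start the reaction, which was stopped with 1 M KOH. Released p-nitrophenolate was read at 400 nm. Initial rates were measured in triplicate with substrate fixed at each PTP's Km. IC50 was fitted from Vi/V0 = IC50/(IC50+[I]).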

Test [2] has as its target T2, Low molecular weight phosphotyrosine protein phosphatase (Saccharomyces cerevisiae S288c, UniProt P40347).
T2 sequence (P40347 whole entry): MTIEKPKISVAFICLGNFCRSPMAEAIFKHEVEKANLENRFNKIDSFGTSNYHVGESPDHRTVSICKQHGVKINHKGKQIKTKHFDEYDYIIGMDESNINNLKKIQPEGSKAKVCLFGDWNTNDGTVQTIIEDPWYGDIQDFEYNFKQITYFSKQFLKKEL
As to the kind of experiment: Inhibition of Saccharomyces cerevisiae Ltp1. The method in brief: as §1

The target in test [3] is T3, Low molecular weight phosphotyrosine protein phosphatase (Homo sapiens, UniProt P24666).
T3 sequence (P24666 whole entry): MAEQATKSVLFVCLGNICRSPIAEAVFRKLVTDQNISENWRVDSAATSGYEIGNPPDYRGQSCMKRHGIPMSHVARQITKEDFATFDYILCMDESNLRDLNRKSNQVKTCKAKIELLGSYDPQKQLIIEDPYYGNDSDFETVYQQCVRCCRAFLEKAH
The experiment in a line: Inhibition of GST-tagged human LMW PTP1B IF1 isoform. In a few lines: as §1

For test [4], the target named is Low molecular weight PTP, IF2 isoform (Homo sapiens). The experiment in a line: Inhibition of GST-tagged human LMW PTP1B IF2 isoform.

The values that follow come from ChEMBL document CHEMBL1153913, “5-Arylidene-2-phenylimino-4-thiazolidinones as PTP1B and LMW-PTP inhibitors” (Bioorg Med Chem, 2009).

Take `O=C(O)c1ccc(CN2C(=O)/C(=C/c3cccc4ccccc34)S/C2=N\c2ccccc2)cc1`: the IC50 is 14 µM in test [1] and over 500 µM in test [2].

For the compound `O=C(O)c1ccc(CN2C(=O)/C(=C/c3ccc(Oc4ccccc4)cc3)S/C2=N\c2ccccc2)cc1`, the figures for the IC50 in test [1] and in test [2] were 1.1 µM and 6.3 µM, respectively.

On to `O=C(O)c1ccc(CN2C(=O)/C(=C/c3ccc(O)c(C(=O)O)c3)S/C2=N\c2ccccc2)cc1`, for which the IC50 in test [1] was 19.5 µM; in test [2], 345 µM.

For the compound `COc1ccc(/C=C2\S/C(=N\c3ccccc3)N(Cc3ccc(C(=O)O)cc3)C2=O)cc1O`, the IC50 in test [1] was 32.1 µM; in test [2] it was over 250 µM.

For `O=C(O)c1ccc(CN2C(=O)/C(=C/c3cccc(Oc4ccccc4)c3)S/C2=N\c2ccccc2)cc1`, the IC50 is 1.9 µM in test [1] and 11.1 µM in test [2].

Regarding `O=C(O)c1ccc(CN2C(=O)/C(=C/c3cccc(OCc4ccccc4)c3)S/C2=N\c2ccccc2)cc1`, the results for the half-maximal inhibitory concentration (IC50) in test [1] and in test [2] were 3.8 µM and 12.9 µM, respectively.

Turning to `COc1cc(/C=C2\S/C(=N\c3ccccc3)N(Cc3ccc(C(=O)O)cc3)C2=O)ccc1O`, the IC50 in test [1] is 33.7 µM; in test [2], over 250 µM.

Turning to `O=C(O)c1ccc(CN2C(=O)/C(=C/c3ccc(O)cc3)S/C2=N\c2ccccc2)cc1`, the 50% inhibitory concentration (IC50) came out at 47.7 µM in test [3], 30.1 µM in test [1], 270 µM in test [4] and 195 µM in test [2].

Turning to `O=C(O)c1ccc(CN2C(=O)/C(=C/c3ccc4ccccc4c3)S/C2=N\c2ccccc2)cc1`, the IC50 was 3.7 µM in test [3], 1.9 µM in test [1], 13.8 µM in test [4] and 27.6 µM in test [2].

For the compound `O=C(O)c1ccc(CN2C(=O)/C(=C/c3ccc(OCc4ccccc4)cc3)S/C2=N\c2ccccc2)cc1`, the figures for the half-maximal inhibitory concentration (IC50) in test [1] and in test [2] were 1.1 µM and 15.9 µM, respectively.

On to `O=C(O)c1ccc(CN2C(=O)/C(=C/c3cccc(O)c3)S/C2=N\c2ccccc2)cc1`, for which the IC50 in test [3] was 62.5 µM; in test [1], 35.4 µM; in test [4], over 250 µM; in test [2], over 250 µM.
